Assay results from different studies.
PTGES: Prostaglandin E synthase (PTGES, Homo sapiens, UniProt O14684)
CHRM2: Muscarinic acetylcholine receptor M2 (CHRM2, Homo sapiens, UniProt P08172)

| Compound | target | read-out | mode | technique | endpoint | result |
| --- | --- | --- | --- | --- | --- | --- |
| CCCCCc1cc(O)c2c(c1)OC(C)(C)c1ccc(C)cc1-2 | PTGES | enzyme activity | inhibitor | – | IC50 | > 10 µM |
| CC(C)C[C@H](NC(=O)[C@H](Cc1ccccc1)NC(=O)[C@H](Cc1ccc(O)cc1)NC(=O)CNC(=O)[C@H](CCCCN)NC(=O)[C@H](CO)NC(=O)[C@H](CCC(N)=O)NC(=O)CNC(=O)[C@@H](NC(=O)[C@H](CO)NC(=O)[C@@H]1CCCN1C(=O)[C@H](CO)NC(=O)[C@H](CCC(N)=O)NC(=O)[C@H](Cc1ccc(O)cc1)NC(=O)[C@H](CCC(=O)O)NC(=O)[C@H](C)NC(=O)[C@H](CCCCN)NC(=O)[C@@H](N)Cc1ccccc1)C(C)C)C(=O)N[C@@H](Cc1ccccc1)C(=O)N[C@@H](CCCNC(=N)N)C(=O)N1CCC[C@H]1C(=O)N[C@@H](CCCNC(=N)N)C(=O)N[C@@H](CC(N)=O)C(N)=O | Neuromedin-U receptor 1 (Mus musculus, UniProt O55040) | β-arrestin recruitment | agonist | – | EC50 | 0.000501 µM |
| CCCCCCCNCCCc1ccc([N+](=O)[O-])cc1 | CHRM2 | ligand displacement | – | radioligand | Ki | 3.2 µM |
| CC(C)(C)[C@H](NC(=O)C(F)(F)F)C(=O)N1C[C@H]2[C@@H]([C@H]1C(=O)N[C@H](C#N)C[C@@H]1CCNC1=O)C2(C)C | Organic anion transporter 3 (SLC22A8, Homo sapiens, UniProt Q8TCC7) | transporter uptake | inhibitor | – | Ki | 521 µM |
| CC(C)C[C@H](NC(=O)CNC(=O)[C@H](C)NC(=O)c1ccc(S[C@@H]2O[C@H](CO)[C@H](O)[C@H](O)[C@H]2O)cc1)C(=O)N[C@@H](C)C(=O)N[C@H]1CCN(c2cc3c(cc2F)c(=O)c(C(=O)O)cn3C2CC2)C1 | PA-I galactophilic lectin (lecA, Pseudomonas aeruginosa, UniProt Q05097) | ligand displacement | – | FP | Ki | 12 µM |
| CC(C)[N+](C)(CCC(C(N)=O)(c1ccccc1)c1ccccc1)C(C)C | CHRM2 | ligand displacement | – | radioligand | IC50 | 0.007 µM |
| CCCCCc1cc(O)c2c(c1)OC(C)(C)[C@@H]1CCC(C)=C[C@@H]21 | PTGES | enzyme activity | inhibitor | – | IC50 | > 10 µM |
| CCCCCCCCCCCCNCCCc1ccc([N+](=O)[O-])cc1 | CHRM2 | ligand displacement | – | radioligand | Ki | 5.6 µM |
